Measurements published in ChEMBL document CHEMBL1127795, “Small-molecule immunostimulants. Synthesis and activity of 7,8-disubstituted guanosines and structurally related compounds” (1994).

How the values were obtained:
[1] = species: Mus musculus; experiment: Percent of maximum response was tested for its ability to act as B-cell mitogens (mitogenicity); assay type: functional
Procedure, shortened: (§1)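 CBA/CaJ mouse spleen cells (1 × 10⁵/0.2 mL) exposed to graded compound concentrations, dissolved in water or DMSO and diluted in medium, for 24 h. [³H]thymidine then added for a further 24 h; incorporation by scintillation counting. ED50 and maximal response expressed relative to a concurrently run standard (loxoribine in most cases).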

[2] = species: Mus musculus; experiment: Percent of maximum response was tested to augment the antibody response of B cells to sheep red blood cell challenge; assay type: functional
Procedure, shortened: (§2)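 CBA/CaJ spleen cells depleted of T cells with anti-T cell monoclonal antibody (1:1000, 30 min, 4 °C) then complement (37 °C, 45 min). Cultured ± 0.1% SRBC antigen in serum-containing medium with compound from zero to 10⁻³ M for 4 d. Plaque-forming cells counted in agarose with guinea pig complement. ED50 and maximal response relative to a concurrent standard.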

[3] = species: Mus musculus; experiment: Ability to act as B-cell mitogens; assay type: functional; details: read-out: ED50 (the source's name); procedure, shortened: as §1
[4] = system: YAC-1; experiment: Stimulation of natural killer (NK) response in Yac-1 cell line (mouse, lymphoma); assay type: functional; details: read-out: ED50 (the source's name)
[5] = species: Mus musculus; experiment: Augment antibody response of B cells to sheep red blood cell (SRBC) challenge (adjuvanticity); assay type: functional; details: read-out: ED50 (the source's name); procedure, shortened: as §2
[6] = system: YAC-1; experiment: Percent of maximum response was tested for its ability to stimulate the natural killer response in murine in vitro cell assays; assay type: functional, Mus musculus
[7] = system: YAC-1; experiment: Stimulation of natural killer (NK) response in Yac-1 cell line (mouse, lymphoma); Neg indicates a response lower than vehicle control; assay type: functional, cell-based

SMILES	Max response [1]	Max response [2]	EC50 [3]	EC50 [4]	EC50 [5]	Max response [6]	ED50 [7]
C=CCn1c(=S)n(C2OC(COC(C)=O)[C@H]3OC(C)(C)O[C@@H]23)c2nc(N)nc(O)c21 (stereo not given in full)	20%	141%	50 µM	30 µM	50 µM	30%	–
CCn1c(=O)n(C2OC(CO)[C@@H](O)[C@H]2O)c2nc(N)nc(O)c21 (stereo not given in full)	82%	82%	–	–	15 µM	–	–
NC(=O)Cn1c(=O)n(C2OC(CO)[C@@H](O)[C@H]2O)c2nc(N)nc(O)c21 (stereo not given in full)	72%	32%	117 µM	90 µM	190 µM	42%	–
Nc1nc(O)c2c(n1)n(C1OC(CO)[C@@H](O)[C@H]1O)c(=O)n2CC(O)CO (stereo not given in full)	–	136%	–	–	45 µM	–	–
C=CCn1c(=O)n([C@@H]2O[C@H](CO)[C@H]3OC(C)(CCC(=O)O)O[C@H]32)c2nc(N)nc(O)c21 (stereo not given in full)	–	–	–	–	–	0%	Negative
CCCCCCn1c(=O)n(C2OC(CO)[C@@H](O)[C@H]2O)c2nc(N)nc(O)c21 (stereo not given in full)	11%	–	600 µM	–	–	–	–
C=CCn1c(=O)n(C2OC(CO)[C@@H](O)C2O)c2nc(N)nc(O)c21 (stereo not given in full)	76%	143%	233 µM	60 µM	17 µM	68%	–
[N-]=[N+]=NCC(O)Cn1c(=O)n(C2OC(CO)[C@@H](O)[C@H]2O)c2nc(N)nc(O)c21 (stereo not given in full)	–	91%	–	–	39 µM	–	–
Cn1c(=O)n(C2OC(CO)[C@@H](O)[C@H]2O)c2nc(N)nc(O)c21 (stereo not given in full)	100%	99%	120 µM	56 µM	10 µM	72%	–
Nc1nc(O)c2c(n1)n(C1OC(CO)[C@@H](O)[C@H]1O)c(=O)n2CC(O)CN1CCN(c2ccc(F)cc2)CC1 (stereo not given in full)	–	16%	–	–	–	–	–
Nc1nc(O)c2c(n1)n(C1OC(CO)[C@@H](O)[C@H]1O)c(=O)n2Cc1ccc(Cl)cc1 (stereo not given in full)	–	15%	–	180 µM	14 µM	27%	–
C=CCn1c(=O)n([C@@H]2O[C@H](CO)[C@H]3OC(CCC)(CCC)O[C@H]32)c2nc(N)nc(O)c21	38%	123%	–	11 µM	4 µM	56%	–
CN(C)CCCn1c(=O)n(C2OC(CO)[C@@H](O)[C@H]2O)c2nc(N)nc(O)c21 (stereo not given in full)	63%	83%	820 µM	–	194 µM	–	–
CCOC(=O)Cn1c(=O)n(C2OC(CO)[C@@H](O)[C@H]2O)c2nc(N)nc(O)c21 (stereo not given in full)	58%	86%	630 µM	–	48 µM	–	–
Cn1c(=O)n([C@@H]2O[C@H](CO)[C@H]3OC(C)(C)O[C@H]32)c2nc(N)nc(O)c21	17%	193%	–	–	168 µM	–	–
C=CCn1c(=O)n(C2OC(COC(=O)CCC)[C@@H](OC(=O)CCC)[C@H]2OC(=O)CCC)c2nc(NC(=O)CCC)nc(O)c21 (stereo not given in full)	–	109%	–	–	53 µM	12%	Negative
N#Cc1cccc(Cn2c(=O)n(C3OC(CO)[C@@H](O)[C@H]3O)c3nc(N)nc(O)c32)c1 (stereo not given in full)	–	16%	–	–	3 µM	11%	Negative
C=CCn1c(=O)n(C2OC(CO[Si](c3ccccc3)(c3ccccc3)C(C)(C)C)[C@@H](O)[C@H]2O)c2nc(N)nc(O)c21 (stereo not given in full)	–	33%	–	–	18 µM	15%	Negative
Nc1nc(O)c2c(n1)n(C1OC(CO)[C@@H](O)[C@H]1O)c(=O)n2Cc1ccc(OCc2ccccc2)cc1 (stereo not given in full)	–	5%	–	–	8 µM	6%	Negative
C=CCn1c(=[Se])n(C2OC(CO)[C@@H](O)[C@H]2O)c2nc(N)nc(O)c21 (stereo not given in full)	107%	70%	118 µM	–	15 µM	–	–
Cn1c(=O)n(C2OC(CI)[C@@H](O)[C@H]2O)c2nc(N)nc(O)c21 (stereo not given in full)	4%	32%	52 µM	–	–	–	–
CCCn1c(=O)n(C2CCC(CO)O2)c2nc(N)nc(O)c21 (stereo not given)	84%	118%	52 µM	14 µM	6 µM	102%	–
Nc1nc(O)c2nc(S)n([C@@H]3O[C@H](CO)[C@@H](O)[C@H]3O)c2n1	100%	100%	532 µM	–	50 µM	–	–
C=CCn1c(=S)n(C2OC(COC(C)=O)[C@@H](OC(C)=O)[C@H]2OC(C)=O)c2nc(NC(C)=O)nc(O)c21 (stereo not given in full)	134%	60%	295 µM	5 µM	7 µM	77%	–

SMILES	Max response [1]	Max response [2]	EC50 [3]	EC50 [4]	EC50 [5]	Max response [6]	ED50 [7]
Nc1nc(O)c2c(n1)n(C1OC(CO)[C@@H](O)[C@H]1O)c(=O)n2CC(O)CSc1ccccc1 (stereo not given in full)	–	12%	–	–	142 µM	–	–
C=CCn1c(=O)n(C2OC(CO[Si](C)(C)C(C)(C)C)[C@@H](O)[C@H]2O)c2nc(N)nc(O)c21 (stereo not given in full)	–	5%	–	–	1 µM	6%	Negative
Nc1nc(O)c2c(n1)n(C1OC(CO)[C@@H](O)[C@H]1O)c(=O)n2Cc1ccccc1 (stereo not given in full)	–	110%	–	–	6 µM	–	–
C=CCn1c(=O)n(CCC(COCc2ccccc2)COCc2ccccc2)c2nc(N)nc(O)c21	–	68%	–	–	7 µM	–	–
C=CCn1c(=O)n(CCCC)c2nc(N)nc(O)c21	36%	77%	11 µM	4 µM	2 µM	21%	–
C=CCn1c(=O)n(CCCCCCCC)c2nc(N)nc(O)c21	–	130%	–	–	37 µM	–	–
CC1(C)O[C@@H]2[C@H](O1)[C@@H](CO)O[C@H]2n1c(=O)n(C/C=C/c2ccccc2)c2c(O)nc(N)nc21	10%	16%	–	–	–	–	–
C=CCn1c(=O)n(C2CN(C(c3ccccc3)c3ccccc3)CC(CO)O2)c2nc(N)nc(O)c21 (stereo not given)	–	–	–	12 µM	–	46%	–
Nc1nc(O)c2c(n1)n(C1OC(CO)[C@@H](O)[C@H]1O)c(=O)n2C/C=C/c1ccccc1 (stereo not given in full)	5%	73%	4500 µM	–	103 µM	–	–
C=CCn1c(=O)n(Cc2ccccc2)c2nc(N)nc(O)c21	–	25%	–	–	5 µM	–	–
C=CCn1c(=S)n(COCCO)c2nc(N)nc(O)c21	7%	9%	13 µM	55 µM	14 µM	28%	–
COc1ccc(Cn2c(=O)n(C3OC(CO)[C@@H](O)[C@H]3O)c3nc(N)nc(O)c32)cc1 (stereo not given in full)	14%	44%	2400 µM	–	135 µM	–	–
CCCCn1c(=O)n(C2OC(CO)[C@@H](O)[C@H]2O)c2nc(N)nc(O)c21 (stereo not given in full)	70%	86%	100 µM	–	11 µM	–	–
C=CCSc1nc2c(O)nc(N)nc2n1C1OC(CO)[C@@H](O)[C@H]1O (stereo not given in full)	57%	107%	485 µM	–	107 µM	–	–
C=CCn1/c(=N\C#N)n([C@H]2OC(CO)[C@@H](O)[C@H]2O)c2nc(N)nc(O)c21 (stereo not given in full)	–	85%	–	–	156 µM	–	–
C=CCn1c(=S)n(C2OC(COC(C)=O)[C@@H](OC(C)=O)[C@H]2OC(C)=O)c2nc(N)nc(O)c21 (stereo not given in full)	96%	141%	34 µM	–	5 µM	–	–
NCC(O)Cn1c(=O)n(C2OC(CO)[C@@H](O)[C@H]2O)c2nc(N)nc(O)c21 (stereo not given in full)	–	110%	–	–	28 µM	–	–
C=CCn1c(=S)n(C2OC(CO)[C@@H](O)C(O)[C@H]2O)c2nc(N)nc(O)c21 (stereo not given in full)	–	5%	–	–	1 µM	3%	Negative
C=CCn1c(=S)n(C2OC(CO)[C@@H](O)[C@H]2O)c2nc(N)nc(O)c21 (stereo not given in full)	151%	100%	20 µM	–	1 µM	–	–
COc1ccc(CCNCC(O)Cn2c(=O)n(C3OC(CO)[C@@H](O)[C@H]3O)c3nc(N)nc(O)c32)cc1OC (stereo not given in full)	–	3%	–	–	–	–	–
C=CCn1c(=S)n([C@@H]2O[C@H](CO)[C@H]3OC(C)(C)O[C@H]32)c2nc(N)nc(O)c21	9%	89%	45 µM	40 µM	55 µM	30%	–
C=CCn1c(=O)n(C2OC(COC(=O)COC)[C@@H](OC(=O)COC)[C@H]2OC(=O)COC)c2nc(NC(=O)COC)nc(O)c21 (stereo not given in full)	53%	216%	819 µM	150 µM	28 µM	60%	–
Nc1nc(O)c2c(n1)n(C1OC(CO)[C@@H](O)[C@H]1O)c(=O)n2CCCl (stereo not given in full)	–	101%	–	19 µM	4 µM	83%	–
C=CCn1c(=O)n([C@@H]2O[C@H](CO)[C@H]3OC(=O)O[C@H]32)c2nc(N)nc(O)c21	97%	50%	47 µM	20 µM	3 µM	90%	–
